The values that follow come from PMC9979192 (Acta Pharmaceutica Sinica. B, 2022).

Like-named read-outs stand apart in the source and are kept apart here.

The test system of data set [1] is mouse primary hepatocytes. The data set can be described thus: In vitro de novo lipogenesis in primary hepatocytes. The format is cell-based. Particulars: 24 h treatment; compared with BA. An outline of the steps:
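Hepatocytes came from 8–12-week male C57BL/6J mice by Percoll purification and were kept in Hepato ZYME-SFM with 2 mmol/L l-glutamine and antibiotics at 6 × 10^5 cells/well. Treated either 24 h with 0.1 μCi/well [1,2-14C]-acetate during the last 4 h, or 4 h with the label present. 14C in fatty acids and cholesterol was extracted and scintillation-counted, then normalized to DMSO; n = 3–4.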

Data set [2] deals with primary mouse hepatocytes. Put plainly: Glucose output. Format: cell-based. The note with it: 6 h, pyruvate 2 mmol/L and lactate 20 mmol/L; compared to BA. Summed up:
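Primary hepatocytes from male C57BL/6J mice were treated with the test compound for 6 h in gluconeogenic medium with pyruvate (2 mmol/L) and lactate (20 mmol/L), with or without 4.0 mmol/L l-glutamine. Glucose output into the medium was measured and normalized to the DMSO group; n = 4.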

Another data set concerns HCD mice. Put plainly: In vivo cholesterol efflux in HCD mice. On the set-up: species or system C57BL/6J mice. The note with it: oral 30 mg/kg for 7 days.
Data set [3] relates to hypercholesterolemia patients. The note with it: at 12 weeks, with maximally tolerated statin therapy; cited from earlier work.
For data set [4] the following is noted: monkey plasma; ref a previous study; cited from earlier work.
The conditions of data set [5]: human plasma; ref a previous study; cited from earlier work.
The next data set deals with primary hepatocytes. Put plainly: In vitro cholesterol efflux and Abcg5/8 expression. The format is cell-based, mouse. Particulars: 3H-cholesterol, 12 h; BA 50 μmol/L. Summed up:
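For Abcg5/Abcg8 mRNA, primary mouse hepatocytes were treated 24 h with 50 μmol/L test compound plus 15 μg/mL cholesterol in 420 μg/mL M-β-CD. For efflux, cells were loaded 12 h with 0.5 μCi/mL 3H-cholesterol plus cholesterol, washed, then given 12.5–50 μmol/L compound with 15 μg/mL cholesterol in serum-free medium for 12 h at 37 °C. 3H in medium and NaOH lysate was counted; T0901317 (1 μmol/L) served as positive control.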

The conditions of data set [6]: rat plasma; ref a previous study; cited from earlier work.
The test system of a further data set is golden hamsters. Put plainly: HFHC diet-induced hyperlipidemia in golden hamsters. Format: in vivo, golden hamster. Particulars: 2 weeks; 326E 15 and 30 mg/kg, BA 30 mg/kg; vs vehicle.
The subject of a further data set is ApoE-/- mice. The data set can be described thus: Western diet-induced atherosclerosis in ApoE-/- mice. Format: in vivo, mouse. The note with it: 24 weeks once daily oral. Summed up: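 Male ApoE−/− mice were started at 6–8 weeks on a high-fat, high-cholesterol diet for 23–24 weeks, with oral compound dosing. Whole aortas were stained with Sudan IV for plaque, and plasma hsCRP was measured. For hepatic cholesterol, liver lipid residue was resuspended in ethanol with 1% Triton X-100 and assayed with commercial kits.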

For data set [7] the following is noted: mouse plasma; ref a previous study; cited from earlier work.
A further data set has as its system rhesus monkeys. Put plainly: Rhesus monkeys with spontaneous hyperlipidemia, efficacy and safety. The format is in vivo, rhesus monkey. Particulars: 2 weeks; 326E 20 mg/kg, atorvastatin 2.4 mg/kg.

As to `CC(C)(CCCCC=CCCCCCC(C)(C)C(=O)O)C(=O)O` [326F], in [1], the “incorporation of [1,2-14C]-acetate into fatty acids and cholesterol” value is reported as “dose-dependent lipogenesis inhibition”. The cumulative glucose production result in [2] is reported as “reduced with a greater tendency”.
Take `CC(C)(CCCCCC(O)CCCCCC(C)(C)C(=O)O)C(=O)O` [BA, Bempedoic acid]: the hepatic cholesterol content entry in the data set on HCD mice is “significantly reduced hepatic cholesterol content”. In addition, in data set [3], the “placebo-adjusted decrease from baseline in LDL-C” value is reported as 16.5%. Also, the “in vitro plasma protein-binding rate” value in data set [4], in data set [5], in data set [6] and in data set [7] was 95%–98 in each case. The “cholesterol efflux into the cell culture medium” value in the data set on primary hepatocytes is “markedly promoted cholesterol efflux”. For the same compound, the body weight result in the data set on golden hamsters is “significantly decreased”. Moreover, in the data set with ApoE-/- mice, the “hepatic cholesterol content reduced compared to vehicle” value was 37%. The same compound had an aortic plaques reduced in the data set on ApoE-/- mice (326E 15, 30, 60 mg/kg, BA 30 mg/kg) of 33.4%.
Regarding `CC(C)c1c(C(=O)Nc2ccccc2)c(-c2ccccc2)c(-c2ccc(F)cc2)n1CC[C@@H](O)C[C@@H](O)CC(=O)O` [atorvastatin, Atorvastatin], the “body weight during treatment” value in the data set with rhesus monkeys is given as “unchanged”.
